Paper PMC5298935 (The FEBS journal, 2016)
Like-named read-outs stand apart in the source and are kept apart here. Square brackets hold non-standard residues; d marks the D form. Peptide text beside a SMILES is read from it. pS = N[C@@H](COP(=O)(O)O)C(=O)O

Legend:
[1] = biological target: Pin1-FL (with 6X-His tag) (Homo sapiens, UniProt Q13526); assay: Biolayer interferometry; type: binding
In short: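 Ni-NTA biosensors loaded with 10 μg/mL His-tagged full-length Pin1 for 600 s, quenched 300 s with buffer plus 10 mM imidazole and 25 μg/mL biotin. Association with singly or dually phosphorylated peptide at 80–1.25 μM for 600 s, then 600 s dissociation in buffer. Buffer: 10 mM HEPES, 20 mM NaCl, 0.1 mM TCEP, pH 7.4; 25°C. Pin1-free sensors served as nonspecific-binding reference.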

[2] = biological target: T1, Pin1-FL (Homo sapiens, UniProt Q13526); assay: Simulation of Pin1-FL binding at low micromolar concentrations
[3] = biological target: T1, Pin1-FL; type: binding; conditions: B = C-terminal site
In short: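 Full-length Pin1 underwent reverse titration with dually phosphorylated peptides; HSQC perturbations in N and H dimensions were fit separately (fmincon). The multistate model added two bivalent states, each with its own Keq. Non-bivalent KD and bound shifts were fixed from single-site titrations. Residues needed distinct bound shifts per motif. Reduced chi-square used σH 0.00407 and σN 0.0205 ppm.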

T1 sequence (Q13526 whole entry): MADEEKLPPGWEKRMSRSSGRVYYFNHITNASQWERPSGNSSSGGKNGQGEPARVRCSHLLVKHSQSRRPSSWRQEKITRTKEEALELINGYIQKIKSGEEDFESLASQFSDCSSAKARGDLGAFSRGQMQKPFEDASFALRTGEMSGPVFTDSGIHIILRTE
Pin1-FL (with 6X-His tag), sequence (Q13526 whole entry): as above

Row | Kd [1] | ΔGequiv (change in Gibbs free energy) ([2]; corresponds to the equivalent bimolecular KD at 20 μM peptide) | total fraction of bound Pin1 ([2]; simulated, 20 μM peptide, total Pin1 ~0.5 μM, sum of all bound Pin1 species divided by total Pin1) | KeqB:WW (Fitted Keq^A:WW, Keq^B:WW and Δδbound for bivalent states) ([3]; nitrogen dimension) | KeqB:WW (Fitted Keq^A:WW, Keq^B:WW and Δδbound for bivalent states) ([3]; proton dimension) | Pin1 binding detected by biolayer interferometry ([1]; peptide 1.25-80 μM, BLI buffer pH 7.4, 25°C) | SMILES
1 | 1 µM | -7.49 kcal/mol | 0.85 | 0.02 | 0.43 |  | CC(=O)N[C@@H](CCC(=O)O)C(=O)N[C@@H](C)C(=O)N[C@@H](CCC(=O)O)C(=O)N[C@@H](C)C(=O)N[C@@H](Cc1c[nH]c2ccccc12)C(=O)N[C@@H](COP(=O)(O)O)C(=O)N1CCC[C@H]1C(=O)N[C@@H](CCCNC(=N)N)C(=O)N[C@@H](CCCCN)C(=O)N[C@@H](CC(C)C)C(=O)N1CCC[C@H]1C(=O)N[C@@H](CO)C(=O)N[C@@H](CO)C(=O)N[C@@H](C)C(=O)N[C@@H](CO)C(=O)N[C@H](C(=O)N[C@@H](Cc1ccccc1)C(=O)N[C@@H](CC(C)C)C(=O)N[C@@H](COP(=O)(O)O)C(=O)N1CCC[C@H]1C(=O)N[C@@H](C)C(=O)N[C@@H](Cc1ccccc1)C(=O)N1CCC[C@H]1C(=O)NCC(N)=O)[C@@H](C)O [p131/p144] (Ac-EAEAW[pS]PRKLPSSASTFL[pS]PAFPG-NH2)
2 |  |  |  |  |  | not measurable | CC(C)C[C@H](NC(=O)[C@H](Cc1ccccc1)NC(=O)[C@@H](NC(=O)[C@@H](N)CO)[C@@H](C)O)C(=O)N[C@@H](COP(=O)(O)O)C(=O)N1CCC[C@H]1C(=O)N[C@@H](C)C(=O)N[C@@H](Cc1ccccc1)C(=O)N1CCC[C@H]1C(=O)NCC(=O)O [p144] (H-STFL[pS]PAFPG-OH)
